This note sets out measurements from BindingDB's records for doi:10.1021/jm001008m (University of The Saarland, 2000).

The target of test [1] is T1, Steroid 17-alpha-hydroxylase/17,20 lyase (Rattus norvegicus, UniProt P11715).
T1 sequence (P11715 whole entry): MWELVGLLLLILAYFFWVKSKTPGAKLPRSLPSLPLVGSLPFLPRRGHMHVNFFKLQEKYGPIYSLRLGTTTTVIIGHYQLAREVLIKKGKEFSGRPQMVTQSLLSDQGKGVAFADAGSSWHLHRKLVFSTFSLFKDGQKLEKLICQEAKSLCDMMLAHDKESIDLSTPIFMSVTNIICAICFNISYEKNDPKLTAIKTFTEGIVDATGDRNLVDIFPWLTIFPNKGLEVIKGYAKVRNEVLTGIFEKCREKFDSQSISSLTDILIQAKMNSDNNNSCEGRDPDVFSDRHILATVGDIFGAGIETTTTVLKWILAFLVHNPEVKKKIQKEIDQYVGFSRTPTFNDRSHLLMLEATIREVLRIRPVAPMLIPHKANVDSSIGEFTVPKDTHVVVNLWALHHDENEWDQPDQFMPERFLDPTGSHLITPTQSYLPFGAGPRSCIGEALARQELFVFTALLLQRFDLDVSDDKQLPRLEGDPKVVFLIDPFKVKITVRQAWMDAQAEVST
The experiment in a line: Evaluated for the inhibitory activity towards Cytochrome P450 17 rat enzyme using testicular microsome at 25 uM of substrate (progesterone). Put shortly:
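Testicular microsomes (human for human enzyme, rat for rat enzyme) incubated with progesterone substrate at 25 µM; product measured by RP-HPLC with UV detection. IC50 = concentration giving 50% inhibition, mean of at least two experiments.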

Test [2] addresses T2, Steroid 17-alpha-hydroxylase/17,20 lyase (Homo sapiens, UniProt P05093).
T2 sequence (P05093 whole entry): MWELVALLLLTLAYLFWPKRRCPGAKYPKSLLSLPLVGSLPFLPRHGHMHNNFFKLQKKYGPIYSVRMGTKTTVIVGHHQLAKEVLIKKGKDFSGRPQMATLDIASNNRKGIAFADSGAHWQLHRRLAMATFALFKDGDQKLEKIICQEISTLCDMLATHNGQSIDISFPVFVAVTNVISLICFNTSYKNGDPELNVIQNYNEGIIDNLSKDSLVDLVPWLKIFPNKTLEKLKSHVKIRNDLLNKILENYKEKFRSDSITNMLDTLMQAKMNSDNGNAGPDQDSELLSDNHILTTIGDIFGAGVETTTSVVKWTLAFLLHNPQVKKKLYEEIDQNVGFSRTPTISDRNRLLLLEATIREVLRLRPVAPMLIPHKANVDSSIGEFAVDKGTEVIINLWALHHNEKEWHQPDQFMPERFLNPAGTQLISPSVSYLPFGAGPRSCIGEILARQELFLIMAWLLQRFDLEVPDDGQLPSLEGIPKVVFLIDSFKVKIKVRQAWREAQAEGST
The experiment in a line: Evaluated for the inhibitory activity towards Cytochrome P450 17 human enzyme using testicular microsome at 25 uM of substrate (progesterone).

Test [3] concerns the target T3, 3-oxo-5-alpha-steroid 4-dehydrogenase 2 (Homo sapiens, UniProt P31213).
T3 sequence (P31213 whole entry): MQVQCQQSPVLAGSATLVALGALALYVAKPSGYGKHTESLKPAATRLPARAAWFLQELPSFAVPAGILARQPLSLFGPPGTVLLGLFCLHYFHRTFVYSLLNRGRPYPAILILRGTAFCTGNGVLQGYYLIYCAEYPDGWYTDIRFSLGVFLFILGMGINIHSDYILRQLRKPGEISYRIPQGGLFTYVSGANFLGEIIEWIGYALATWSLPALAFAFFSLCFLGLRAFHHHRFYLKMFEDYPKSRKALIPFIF
Description: Evaluated for the inhibitory activity against human steroid 5-alpha-reductase type 2 from human BPH tissue at 210 nM of testosterone. Put shortly: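 Enzyme from prostate homogenate of BPH patients, assayed at pH 5.5 with radiolabeled testosterone at 210 nM; product separated by HPLC. IC50 taken as inhibitor concentration giving 50% inhibition; mean of at least two experiments.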

The term IC50 denotes the concentration that inhibits the measured activity by half. A lower IC50 goes with greater potency in that assay.

Take `CC(N=O)[C@H]1CCC2C3CCC4=CC(=O)CCC4(C)C3CCC21C` (stereo partly drawn) [17-(1-Hydroxyimino-ethyl)-10,13-dimethyl-1,2,6,7,8,9,10,11,12,13,14,15,16,17-tetradecahydro-cyclopenta[a]phenanthren-3-one]: the figures for the IC50 in test [1], in test [2] and in test [3] were over 125000 nM, over 2500 nM and 580 nM, respectively.
